ChEMBL document CHEMBL1153214, “Synthesis and PGE(2) production inhibition of 1H-furan-2,5-dione and 1H-pyrrole-2,5-dione derivatives” (Bioorg Med Chem Lett, 2010)
pIC50: −log10 of the molar value.

Columns and labels:
[1] = system: RAW264.7; experiment: Cytotoxicity against LPS-stimulated mouse RAW264.7 cells assessed as cell viability after 24 hrs by MTT assay; type: cell-based; settings: RAW264.7, 24 h
Procedure, shortened: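 RAW 264.7 cells plated at 10⁵ cells/well in 96-well plates, treated with various concentrations of compounds in the presence of LPS. Viability read by colorimetric MTT assay 24 h after treatment.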

[2] = system: RAW264.7; experiment: Antiinflammatory activity in mouse RAW264.7 cells assessed as inhibition of LPS-induced PGE2 production by EIA; type: functional, cell-based; settings: for pIC50: Mus musculus, RAW264.7, read-out: IC50; for IC50: raw264.7
Procedure, shortened: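 RAW 264.7 macrophages seeded at 10⁵ cells/well in 96-well plates. Cells pretreated with test samples at increasing concentrations or NS398 as positive control, then stimulated with LPS 1 µg/ml for the indicated time. PGE₂ in the medium quantified by EIA. IC50 derived; experiments run at least three times.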

[3] = target: T1, Prostaglandin G/H synthase 2 (Homo sapiens, UniProt P35354); experiment: Inhibition of COX2 assessed as PGF2alpha level by EIA
T1 sequence (P35354 whole entry): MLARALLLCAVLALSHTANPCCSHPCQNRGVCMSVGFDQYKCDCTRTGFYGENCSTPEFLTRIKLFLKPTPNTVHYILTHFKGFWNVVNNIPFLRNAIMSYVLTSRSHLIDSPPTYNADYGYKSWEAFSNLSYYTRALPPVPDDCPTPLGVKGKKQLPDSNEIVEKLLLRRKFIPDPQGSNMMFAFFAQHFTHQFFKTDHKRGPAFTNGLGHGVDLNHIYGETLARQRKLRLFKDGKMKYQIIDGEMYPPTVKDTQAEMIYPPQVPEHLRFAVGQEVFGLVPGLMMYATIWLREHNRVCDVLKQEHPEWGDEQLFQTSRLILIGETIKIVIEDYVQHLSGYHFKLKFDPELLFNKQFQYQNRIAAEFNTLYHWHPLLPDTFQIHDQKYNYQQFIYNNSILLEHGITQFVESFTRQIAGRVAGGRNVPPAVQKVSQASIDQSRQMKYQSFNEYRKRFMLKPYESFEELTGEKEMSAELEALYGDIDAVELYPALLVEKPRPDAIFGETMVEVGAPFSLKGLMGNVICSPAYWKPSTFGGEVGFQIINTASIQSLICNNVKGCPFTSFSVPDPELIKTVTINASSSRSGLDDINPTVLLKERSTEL

Row | SMILES | pIC50 [2] | pIC50 [3] | IC50 [2] | pIC50 [1]
1 | O=C1NC(=O)C(c2ccccc2)=C1c1ccccc1 | 4.55 | – | – | 3.57
2 | COc1ccc(C2=C(c3ccccc3)C(=O)NC2=O)cc1OC | 3.88 | – | – | 3.52
3 | COc1cc(C2=C(c3ccccc3)C(=O)NC2=O)cc(OC)c1OC | 4.60 | – | – | 3.82
4 | COc1ccc(C2=C(c3ccc([S+](C)[O-])cc3)C(=O)OC2=O)cc1 (configuration not stated) | 4.62 | – | – | 3.55
5 | CSc1ccc(C2=C(c3ccc(OC(C)=O)cc3)C(=O)OC2=O)cc1 | 4.52 | – | – | 3.48
6 | CC(=O)Oc1ccc(C2=C(c3ccc([S+](C)[O-])cc3)C(=O)OC2=O)cc1 (configuration not stated) | 4.16 | – | – | 3.58
7 | COc1cc(C2=C(c3ccccc3)C(=O)OC2=O)cc(OC)c1OC | 4.43 | – | – | 3.51
8 | CS(=O)(=O)c1ccc(C2=C(c3ccccc3)C(=O)OC2=O)cc1 | 4.81 | – | – | 3.58
9 | CS(=O)(=O)c1ccc(C2=C(c3ccc(O)cc3)C(=O)NC2=O)cc1 | – | – | Not Active | 3.77
10 | O=C1NC(=O)C(c2cccc(O)c2)=C1c1ccccc1 | 4.86 | – | – | 3.80
11 | C[S+]([O-])c1ccc(C2=C(c3ccccc3)C(=O)NC2=O)cc1 (configuration not stated) | 4.67 | – | – | 3.52
12 | NS(=O)(=O)c1ccc(C2=C(c3ccccc3)C(=O)NC2=O)cc1 | – | 4.81 | – | 3.80
13 | COc1ccc(C2=C(c3ccc(S(C)(=O)=O)cc3)C(=O)OC2=O)cc1 | – | – | Not Active | 3.57
14 | CSc1ccc(C2=C(c3ccc(N(C(C)=O)C(C)=O)cc3)C(=O)OC2=O)cc1 | 4.11 | – | – | 3.56
15 | C[S+]([O-])c1ccc(C2=C(c3ccc(F)cc3)C(=O)NC2=O)cc1 (configuration not stated) | 4.34 | – | – | 3.62
16 | CS(=O)(=O)c1ccc(C2=C(c3ccc(F)cc3)C(=O)NC2=O)cc1 | 4.97 | – | – | 3.58
17 | COc1ccc(C2=C(c3ccccc3)C(=O)OC2=O)cc1OC | 4.15 | – | – | 3.59
18 | C[S+]([O-])c1ccc(C2=C(c3ccc(O)cc3)C(=O)NC2=O)cc1 (configuration not stated) | 4.01 | – | – | 3.67
19 | COc1ccc(C2=C(c3ccc(SC)cc3)C(=O)OC2=O)cc1 | 4.90 | – | – | 3.57
20 | CSc1ccc(C2=C(c3ccc(F)cc3)C(=O)NC2=O)cc1 | 4.59 | – | – | 3.92

Further lines, with some results ahead:

Row | pIC50 [2] | pIC50 [3] | IC50 [2] | SMILES | pIC50 [1]
21 | 5.36 | 4.78 | – | CC(=O)Oc1ccc(C2=C(c3ccc(S(C)(=O)=O)cc3)C(=O)OC2=O)cc1 | 3.58
22 | 6.08 | 4.68 | – | CSc1ccc(C2=C(c3ccc(O)cc3)C(=O)NC2=O)cc1 | 3.90
23 | 5.57 | 4.79 | – | O=C1NC(=O)C(c2ccc(O)c(O)c2)=C1c1ccccc1 | 3.68
24 | 5.00 | – | – | COc1cccc(C2=C(c3ccccc3)C(=O)NC2=O)c1 | 3.59
25 | 5.10 | – | – | O=C1NC(=O)C(c2ccc3c(c2)OCO3)=C1c1ccccc1 | 3.71
26 | 5.24 | 4.70 | – | CSc1ccc(C2=C(c3ccc(NC(C)=O)cc3)C(=O)OC2=O)cc1 | 3.60
27 | 5.15 | 4.73 | – | O=C1OC(=O)C(c2ccc3c(c2)OCO3)=C1c1ccccc1 | 3.48
28 | 5.33 | 4.79 | – | CSc1ccc(C2=C(c3ccccc3)C(=O)NC2=O)cc1 | 3.82
29 | 5.57 | 4.76 | – | CS(=O)(=O)c1ccc(C2=C(c3ccccc3)C(=O)NC2=O)cc1 | 3.57
30 | 5.45 | 4.73 | – | CSc1ccc(C2=C(c3ccccc3)C(=O)OC2=O)cc1 | 3.71
31 | 5.09 | 4.76 | – | O=C1NC(=O)C(c2cc(O)c(O)c(O)c2)=C1c1ccccc1 | 3.58
32 | 5.32 | – | – | CS(=O)(=O)Nc1ccc([N+](=O)[O-])cc1OC1CCCCC1 [NS-398] | –
